According to ChEMBL document CHEMBL4673221, “Furanoflavones pongapin and lanceolatin B blocks the cell cycle and induce senescence in CYP1A1-overexpressing breast cancer cells” (Bioorg Med Chem, 2018):
Calls of active or inactive are those of the source. The calls are words filed in the database; no cut-off is given here.

What was measured:
[1] = biological target: T1, Cytochrome P450 1A1 (Homo sapiens, UniProt P04798); experiment: Inhibition of human CYP1A1 expressed in HEK293 cells assessed as reduction in CYP1A1 mediated […] induced-toxicity by measuring EC50 at 3 times of IC50 concentration by MTT assay relative to control; assay type: cell-based; parameters: scale not given: the % may be the effect or the level left
T1 sequence (P04798 whole entry): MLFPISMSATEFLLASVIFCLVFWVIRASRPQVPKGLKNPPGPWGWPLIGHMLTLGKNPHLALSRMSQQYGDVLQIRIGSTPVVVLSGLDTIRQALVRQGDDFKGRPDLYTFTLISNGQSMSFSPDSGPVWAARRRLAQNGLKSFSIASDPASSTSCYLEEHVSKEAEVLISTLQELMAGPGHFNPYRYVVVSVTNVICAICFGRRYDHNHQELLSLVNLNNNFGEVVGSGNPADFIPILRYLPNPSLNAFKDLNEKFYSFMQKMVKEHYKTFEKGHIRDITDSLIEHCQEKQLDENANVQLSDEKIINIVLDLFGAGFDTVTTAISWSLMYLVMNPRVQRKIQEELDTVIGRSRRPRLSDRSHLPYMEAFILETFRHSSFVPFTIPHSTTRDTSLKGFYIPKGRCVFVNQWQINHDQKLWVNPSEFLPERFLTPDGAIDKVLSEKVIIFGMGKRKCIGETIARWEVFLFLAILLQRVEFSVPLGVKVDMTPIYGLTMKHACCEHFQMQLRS
Procedure, shortened: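 Adherent HEK293 cells transfected with pcDNA3.1/hCYP1A1 were exposed to B[a]P over 0.05–100 µM, with inhibitor at 3x its IC50 from the suspension HEK293-CYP1A1 assay. The EC50 of B[a]P for cell growth inhibition was derived. Cells transfected with empty plasmid were used for comparison. Values are mean and SD of three independent experiments.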

[2] = biological target: T2, CYP1A1 (Homo sapiens, UniProt P04798); experiment: Inhibition of human CYP1A1 expressed in human HEK293 cells at 10 uM using 7-ethoxyresorufin as substrate preincubated for 30 mins followed by substrate additon and measured after 60 mins by fluorescence based assay relative to control; assay type: cell-based; settings: HEK293 cells expressing human CYP1A1, probe 7-ethoxyresorufin, time 90 min
T2 sequence (P04798 whole entry): T1 sequence (P04798 whole entry)
Procedure, shortened: (§1)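 The assay used live recombinant human HEK293 cells grown in suspension, each cell line expressing a single CYP (CYP1A1 or CYP1B1). Percent inhibition was read at 10 μM, and IC50 values were determined. Values are mean ± SD of three independent experiments. Alpha-naphthoflavone served as the reference inhibitor.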

[3] = biological target: T2, CYP1A1; experiment: Inhibition of human CYP1A1 expressed in sacchrosomes at 10 uM using 7-ethoxyresorufin as substrate by fluorescence based assay relative to control; settings: sacchrosomes expressing human CYP1A1, probe 7-ethoxyresorufin
Procedure, shortened: (§2)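 Enzymes were microsomal preparations isolated from recombinant baker's yeast (Sacchrosomes). Compounds were screened at 10 μM for percent inhibition, and IC50 values were also determined. Values are mean ± SD of three independent experiments. Alpha-naphthoflavone served as the positive control.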

[4] = biological target: T3, Cytochrome P450 1B1 (Homo sapiens, UniProt Q16678); experiment: Inhibition of human CYP1B1 expressed in human HEK293 cells using 7-ethoxyresorufin as substrate preincubated for 30 mins followed by substrate additon and measured after 60 mins by fluorescence based assay; assay type: ADME, cell-based; procedure, shortened: as §1
T3 sequence (Q16678 whole entry): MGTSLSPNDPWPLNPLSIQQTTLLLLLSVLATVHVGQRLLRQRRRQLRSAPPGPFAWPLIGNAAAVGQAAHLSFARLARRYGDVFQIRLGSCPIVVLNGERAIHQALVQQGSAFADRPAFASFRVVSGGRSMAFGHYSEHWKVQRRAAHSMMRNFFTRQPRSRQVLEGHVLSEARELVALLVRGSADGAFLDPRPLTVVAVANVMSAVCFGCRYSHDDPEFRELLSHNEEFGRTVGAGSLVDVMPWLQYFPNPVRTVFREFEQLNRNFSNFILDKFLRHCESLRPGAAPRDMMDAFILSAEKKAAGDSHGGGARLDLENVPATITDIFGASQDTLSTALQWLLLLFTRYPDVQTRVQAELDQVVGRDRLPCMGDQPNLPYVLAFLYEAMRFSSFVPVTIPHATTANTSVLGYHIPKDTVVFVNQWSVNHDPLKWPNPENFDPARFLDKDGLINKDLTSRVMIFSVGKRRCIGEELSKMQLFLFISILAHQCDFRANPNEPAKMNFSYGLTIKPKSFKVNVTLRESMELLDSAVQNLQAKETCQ

[5] = biological target: T1, Cytochrome P450 1A1; experiment: Inhibition of human CYP1A1 expressed in human HEK293 cells using 7-ethoxyresorufin as substrate preincubated for 30 mins followed by substrate additon and measured after 60 mins by fluorescence based assay; assay type: cell-based; procedure, shortened: as §1
[6] = biological target: T3, Cytochrome P450 1B1; experiment: Inhibition of human CYP1B1 expressed in sacchrosomes using 7-ethoxyresorufin as substrate by fluorescence based assay; assay type: ADME; procedure, shortened: as §2
[7] = biological target: T1, Cytochrome P450 1A1; experiment: Inhibition of human CYP1A1 expressed in sacchrosomes using 7-ethoxyresorufin as substrate by fluorescence based assay; procedure, shortened: as §2
[8] = system: MCF7; experiment: Induction of cell cycle arrest in human MCF7 over expressing CYP1A cells assessed as accumulation at G2/M phase incubated for 24 hrs by PI staining based flow cytometric analysis (reference value: 22.6%); assay type: functional
[9] = system: MCF7; experiment: Induction of cell cycle arrest in human MCF7 over expressing CYP1A cells assessed as accumulation at S phase incubated for 24 hrs by PI staining based flow cytometric analysis (reference value: 20.1%); assay type: functional
[10] = system: MCF7; experiment: Induction of cell cycle arrest in human MCF7 over expressing CYP1A cells assessed as accumulation at G0/G1 phase incubated for 24 hrs by PI staining based flow cytometric analysis (Rvb =54.3 %); assay type: functional
[11] = system: MCF7; experiment: Cell cycle arrest in human MCF-7 cells over expressing CYP1A1 assessed as down regulation of CyclinD1 after 24 hrs by western blotting assay; assay type: functional, cell-based
Procedure, shortened: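 Cyclin D1 was detected by Western blot, with β-tubulin as loading control. Untreated cells served as control.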

[12] = system: MCF7; experiment: Antiproliferative activity against human MCF-7 cells overexpressing CYP1A1 assessed as reduction in cell viability; assay type: functional, cell-based
Procedure, shortened: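 MCF-7 cells transfected with pcDNA3.1/CYP1A1 and selected in G418 (1 mg/mL, then […]) to give the stable MCF7-1A1 line. CYP1A1 expression was confirmed by Western blot and 7-ethoxyresorufin enzyme assay. The line was subcloned repeatedly. The reported value is the EC50 for inhibition of proliferation.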

SMILES | Activity [1] | inhibition at 1 h, 10 µM [2] | inhibition at 10 µM [3] | IC50 [4] | IC50 [5] | IC50 [6] | IC50 [7] | Activity [8] | Activity [9] | Activity [10] | Activity [11] | EC50 [12]
COc1c(-c2cc(-c3ccccc3)n(-c3ccc(C#N)cc3)n2)ccc2occc12 | 91% | > 84% | > 70% | 5.7 µM | 0.49 µM | > 20 µM | 0.28 µM |  |  |  |  | 
COc1c(-c2cc(-c3ccccc3)nn2-c2ccccc2[N+](=O)[O-])ccc2occc12 |  |  | 31.6% |  |  |  |  |  |  |  |  | 
O=c1cc(-c2cccc(O)c2)oc2c1ccc1occc12 |  |  |  | 1.2 µM | 0.24 µM | 3.8 µM | 0.69 µM |  |  |  |  | 
COc1c(-c2cc(-c3ccccc3)nn2-c2ccc(C#N)cc2)ccc2occc12 |  | > 84% | > 70% | 25.5 µM | 8.6 µM | 6.2 µM | 6.8 µM |  |  |  |  | 
O=c1cc(-c2ccccc2)oc2c1ccc1ccccc12 [ALPHA-NAPHTHOFLAVONE] |  |  |  |  |  |  |  | 20.5% | 24.1% | 55.4% | Active | > 20 µM
COc1c(-c2ccccc2)oc2c(ccc3occc32)c1=O [KARANJIN] |  |  |  | 0.03 µM | 0.03 µM | 4.1 µM | 2.7 µM |  |  |  |  | 
COc1c(C(=O)/C=C(\O)c2ccc3c(c2)OCO3)ccc2occc12 [OVALITENONE] |  |  |  | 1.5 µM | 0.48 µM | 0.6 µM | 0.28 µM |  |  |  |  | 
O=c1cc(-c2ccc3c(c2)OCO3)oc2c1ccc1occc12 [PONGAGLABRONE] |  |  |  | 6.8 µM | 6.4 µM | 3.4 µM | 8.2 µM |  |  |  |  | 
COc1c(C(=O)/C=C(\O)c2ccccc2)ccc2occc12 [PONGAMOL] | 73% |  |  | 4.5 µM | 4.4 µM | 3.9 µM | 2.4 µM |  |  |  |  | 
